Measured values taken from ChEMBL document CHEMBL5390270, “Synthesis, anti-inflammatory activity, inverse molecular docking, and acid dissociation constants of new naphthoquinone-thiazole hybrids” (Bioorg Med Chem, 2023).
Calls of active or inactive are those of the source. The rule behind the calls is not given here.

Columns and labels:
Type in all cases: functional, cell-based
J774.2 [1] = experiment: Antiinflammatory activity in mouse J774.2 cells assessed as reduction in TNF-alpha level at 1 to 5 ug/mL […] by ELISA analysis; details: dose 1-5 µg/ml
In short: (§1)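 J774.2 macrophages were cultured in RPMI 1640 with 10 % FBS, antibiotics and sodium pyruvate at 37 °C, 5 % CO₂. Cells received molecules at 1, 2 and 5 µg/mL for 1 day without LPS. Supernatant TNF-α or IL6 was quantified by sandwich ELISA with TMB read-out at 450 nm. N = 3.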

J774.2 [2] = experiment: Antiinflammatory activity in LPS-stimulated mouse J774.2 cells assessed as reduction IL-6 production at 2 to 5 ug/mL incubated for […] by ELISA analysis; details: dose 2-5 µg/ml
In short: (§2)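 J774.2 macrophages in RPMI 1640 with 10 % FBS, 1 % penicillin/streptomycin and sodium pyruvate, 24-well plates, 37 °C, 5 % CO₂. Cells were stimulated for 1 day with test molecules at 1, 2 and 5 µg/mL plus LPS. SA at 5 µg/mL served as control. Supernatant TNF-α or IL6 was read by sandwich ELISA: biotin-antibody, streptavidin-HRP, TMB, absorbance at 450 nm. N = 3.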

J774.2 [3] = experiment: Antiproliferative activity against LPS-stimulated mouse J774.2 cells assessed as reduction in cell viability at 1 to 5 ug/mL incubated for 1 day by trypan blue staining analysis; details: dose 1-5 µg/ml
In short: (§3)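 J774.2 macrophages in RPMI 1640 with 10 % FBS, antibiotics and sodium pyruvate, 37 °C, 5 % CO₂. Cells were exposed for 1 day to molecules at 1, 2 and 5 µg/mL with or without LPS, with SA at 5 µg/mL as control. Supernatants were removed, cells washed in PBS, then counted with trypan blue to give viability. N = 3.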

J774.2 [4] = experiment: Antiproliferative activity against LPS-stimulated mouse J774.2 cells assessed as reduction in cell viability at 1 to 5 ug/mL incubated for 1 day in presence of LPS by trypan blue staining analysis; details: dose 1-5 µg/ml; in short: as §3
J774.2 [5] = experiment: Antiinflammatory activity in LPS-stimulated mouse J774.2 cells assessed as reduction in IL-6 production at 1 ug/ml incubated for […] by ELISA analysis; details: dose 1.0 µg/ml; in short: as §2
J774.2 [6] = experiment: Antiinflammatory activity in mouse J774.2 cells assessed as reduction in IL-6 production at 1 to 5 ug/mL […] by ELISA analysis; details: dose 1-5 µg/ml; in short: as §1
J774.2 [7] = experiment: Antiinflammatory activity in LPS-stimulated mouse J774.2 cells assessed as reduction in IL-6 production at 2 to 5 ug/ml […] by ELISA analysis; details: dose 2-5 µg/ml; in short: as §2
J774.2 [8] = experiment: Antiinflammatory activity in LPS-stimulated mouse J774.2 cells assessed as reduction in TNF-alpha level at 5 ug/mL incubated for 12 hrs by ELISA analysis; details: dose 5.0 µg/ml, time 24.0 hrs, in the assay text read “24 hrs” for “12 hrs”; in short: as §2
J774.2 [9] = experiment: Antiinflammatory activity in LPS-stimulated mouse J774.2 cells assessed as reduction in TNF-alpha level at 1 to 5 ug/mL incubated for 12 hrs by ELISA analysis; details: dose 1-5 µg/ml, time 24.0 hrs, in the assay text read “24 hrs” for “12 hrs”; in short: as §2
J774.2 [10] = experiment: Antiinflammatory activity in LPS-stimulated mouse J774.2 cells assessed as reduction in TNF-alpha level at 1 to 2 ug/mL […] by ELISA analysis; details: dose 1-2 µg/ml; in short: as §2
J774.2 [11] = experiment: Antiinflammatory activity in LPS-stimulated mouse J774.2 cells assessed as reduction in IL-6 production at 1 to 5 ug/ml […] by ELISA analysis; details: dose 1-5 µg/ml; in short: as §2
J774.2 [12] = experiment: Antiinflammatory activity in LPS-stimulated mouse J774.2 cells assessed as reduction IL-6 production at 5 ug/mL […] by ELISA analysis; details: dose 5.0 µg/ml; in short: as §2

Structure (SMILES)	Activity (J774.2 [1])	Activity (J774.2 [2])	Activity (J774.2 [3])	Activity (J774.2 [4])	Activity (J774.2 [5])	Activity (J774.2 [6])	Activity (J774.2 [7])	Activity (J774.2 [8])	Activity (J774.2 [9])	Activity (J774.2 [10])	Activity (J774.2 [11])	Activity (J774.2 [12])
NC1=C(n2c(-c3ccc(Cl)cc3)cs/c2=N\C(=O)c2ccc(Cl)c([N+](=O)[O-])c2)C(=O)c2ccccc2C1=O	inactive	Active	inactive	inactive	inactive	inactive	–	–	–	–	–	–
NC1=C(n2c(-c3ccc(F)cc3)cs/c2=N\C(=O)c2ccc(Cl)c([N+](=O)[O-])c2)C(=O)c2ccccc2C1=O	inactive	–	inactive	inactive	–	inactive	–	–	–	–	–	–
NC1=C(n2c(-c3ccc(Cl)cc3)cs/c2=N\C(=O)c2cccc([N+](=O)[O-])c2)C(=O)c2ccccc2C1=O	inactive	–	inactive	inactive	–	inactive	Active	Active	–	–	–	–
NC1=C(n2c(-c3ccc(Cl)cc3)cs/c2=N\C(=O)c2ccc([N+](=O)[O-])cc2)C(=O)c2ccccc2C1=O	inactive	–	inactive	inactive	–	inactive	–	–	Active	–	–	–
NC1=C(n2c(-c3ccccc3)cs/c2=N\C(=O)c2cccc([N+](=O)[O-])c2)C(=O)c2ccccc2C1=O	inactive	–	inactive	inactive	–	inactive	–	Active	–	inactive	–	–
NC1=C(n2c(-c3ccc(F)cc3)cs/c2=N\C(=O)c2ccc([N+](=O)[O-])cc2)C(=O)c2ccccc2C1=O	inactive	–	inactive	inactive	–	inactive	–	–	Active	–	–	–
NC1=C(n2c(-c3ccc(F)cc3)cs/c2=N\C(=O)c2cccc([N+](=O)[O-])c2)C(=O)c2ccccc2C1=O	inactive	–	inactive	inactive	–	inactive	–	–	–	–	–	–
NC1=C(n2c(-c3ccc(Br)cc3)cs/c2=N\C(=O)c2cccc([N+](=O)[O-])c2)C(=O)c2ccccc2C1=O	inactive	–	inactive	inactive	–	inactive	–	–	–	–	Active	–
NC1=C(n2c(-c3ccccc3)cs/c2=N\C(=O)c2ccc([N+](=O)[O-])cc2)C(=O)c2ccccc2C1=O	inactive	–	inactive	inactive	–	inactive	–	–	inactive	–	–	–
NC1=C(n2c(-c3ccccc3)cs/c2=N\C(=O)c2ccc(Cl)c([N+](=O)[O-])c2)C(=O)c2ccccc2C1=O	inactive	–	inactive	inactive	–	inactive	–	–	–	–	Active	–
NC1=C(n2c(-c3ccc(Br)cc3)cs/c2=N\C(=O)c2ccc(Cl)c([N+](=O)[O-])c2)C(=O)c2ccccc2C1=O	inactive	–	inactive	inactive	–	inactive	–	–	–	–	–	Active
NC1=C(n2c(-c3ccc(Br)cc3)cs/c2=N\C(=O)c2ccc([N+](=O)[O-])cc2)C(=O)c2ccccc2C1=O	inactive	–	inactive	inactive	–	inactive	–	–	Active	–	–	–
